Calls of active or inactive are those of the source. The rule behind the calls is not given here.
Key:
[1] = Selectivity index, ratio of MDL50 for monkey BGM cells to IC50 for Plasmodium falciparum CQR (W2 clone) infected in human Erythrocyte; type: toxicity
In short: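 SI calculated as MLD50 in BGM cells (neutral red, 24 h) divided by IC50 against P. falciparum W2 (SYBR, 48 h).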

Plasmodium falciparum = test: Antimalarial activity against Plasmodium falciparum CQR (W2 clone) infected in human erythrocyte assessed as reduction in parasite growth incubated for 48 hrs by SYBR assay; type: functional, organism-based
In short: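 W2 parasites cultured in A+ human erythrocytes in RPMI 1640 with ALBUMAX II, candle jar, 37 °C. Rings synchronized with sorbitol, then exposed to serial dilutions at 0.5% parasitemia and 2% hematocrit for 48 h at 37 °C. Lysis buffer with SYBR Safe, 30 min in the dark, fluorescence read at ex 485 nm. IC50 from sigmoid curve fit against drug-free control.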

[2] = Cytotoxicity against monkey BGM cells assessed as reduction in cell viability incubated for 24 hrs by neutral red dye based assay; conditions: chlorocebus aethiops, read-out: MDL50
In short: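 BGM monkey kidney cells grown in RPMI 1640 with 10% heat-inactivated fetal serum and gentamicin, 5% CO2, 37 °C. Cells allowed to adhere for 24 h, then exposed to compounds at 1000–1 μg/mL for 24 h. Neutral red uptake for 3 h, formaldehyde/CaCl2 fix, alcohol-acetic acid elution, absorbance at 540 nm. Viability taken as percent of untreated cells after background subtraction. MLD50 derived from this.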

[3] = Cytotoxicty against mouse J774.A1 cells assessed as cell viability at 12.5 uM incubated for 24 hrs by resazurin dye based assay (reference value: 100 %); conditions: read-out: Activity
In short: (§1)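 J774A.1 macrophages grown in DMEM with 10% FBS and 0.1% gentamycin, seeded at 1×10^5 cells/well. Exposed to compounds at 0, 12.5, 25, 50 or 100 μM for 24 h. Resazurin (10 μg/ml) added for 3 h, then fluorescence read. Run in triplicate. Viability given as percent of 0.2% DMSO-treated cells.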

Plasmodium berghei [4] = test: Antimalarial activity against Plasmodium berghei NK65 infected in mouse assessed as parasite growth at 25 mg/kg, po administered for 3 days and measured on day 7 Giemsa staining based assay; type: functional; conditions: time 7 day
In short: (§2)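 P. berghei NK65 kept by weekly blood passage in mice. Mice inoculated i.p. with 1×10^6 infected erythrocytes, randomized after about 24 h into groups of five. Oral dosing once daily for three days, vehicle 3% DMSO in RPMI. Test compounds given at 25 mg/kg, CQ control at 20 mg/kg. Parasitemia read on Giemsa-stained thin smears on days 5 and 7 and expressed relative to untreated mice.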

J774.A1 [5] = test: Inhibition of LPS-induced TNFalpha production in mouse J774.A1 cells incubated for 24 hrs by ELISA; type: functional, cell-based; conditions: dose microM 0.5-25, time 24.0 hrs
In short: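 J774A.1 cells seeded at 2×10^6 cells/well. Pretreated with vehicle, dexamethasone 1 μM, or compounds at 0.5–25 μM. Stimulated with LPS 100 ng/ml for 24 h. Supernatants stored at −20 °C, then TNFα measured by sandwich ELISA in pg/mL. Triplicate, mean ± SEM.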

[6] = Cytotoxicty against mouse J774.A1 cells assessed as cell viability at 50 uM incubated for 24 hrs by resazurin dye based assay (reference value: 100 %); conditions: read-out: Activity; in short: as §1
[7] = Cytotoxicty against mouse J774.A1 cells assessed as cell viability at 100 uM incubated for 24 hrs by resazurin dye based assay (reference value: 100 %); conditions: read-out: Activity; in short: as §1
Plasmodium berghei [8] = test: Antimalarial activity against Plasmodium berghei NK65 infected in mouse assessed as parasite growth at 25 mg/kg, po administered for 3 days and measured on day 5 Giemsa staining based assay relative to control; type: functional; conditions: time 5 day; in short: as §2
[9] = Cytotoxicty against mouse J774.A1 cells assessed as cell viability at 25 uM incubated for 24 hrs by resazurin dye based assay (reference value: 100 %); conditions: read-out: Activity; in short: as §1
Plasmodium berghei [10] = test: Antimalarial activity against Plasmodium berghei NK65 infected in mouse assessed as increase in mouse survival rate at 25 mg/kg, po administered for 3 days and observed for 7 days; type: functional, organism-based; conditions: time 7.0 day
Plasmodium berghei [11] = test: Antimalarial activity against Plasmodium berghei NK65 infected in mouse assessed as parasite growth at 20 mg/kg, po administered for 3 days and measured on day 5 Giemsa staining based assay relative to control; type: functional; conditions: time 5 day; in short: as §2
Plasmodium berghei [12] = test: Antimalarial activity against Plasmodium berghei NK65 infected in mouse assessed as parasite growth at 20 mg/kg, po administered for 3 days and measured on day 7 Giemsa staining based assay relative to control; type: functional; conditions: time 7 day; in short: as §2
Plasmodium berghei [13] = test: Antimalarial activity against Plasmodium berghei NK65 infected in mouse assessed as increase in mouse survival at 20 mg/kg, po administered for 3 days and observed for 7 days; type: functional, organism-based; conditions: time 7.0 day
J774.A1 [14] = test: Inhibition of LPS-induced NO production in mouse J774.A1 cells incubated for 24 hrs by Griess reagent based assay; type: functional, cell-based; conditions: dose microM 0.5-25, time 24.0 hrs
In short: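 Compounds made as 10 mM DMSO stocks and diluted in medium. J774A.1 cells pre-incubated with compounds at 25 μM for screening, or 0.5–25 μM for dose-response, with dexamethasone 1 μM or 0.2% DMSO as controls. Stimulated with LPS 37.5 ng/ml plus IFNγ 25 U/ml for 24 h at 37 °C, 5% CO2. Supernatant nitrite measured by Griess at 540 nm. Triplicate, mean ± SEM.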

Compound | selectivity ratio [1] | IC50 (Plasmodium falciparum) [nM] | CC50 at 24 h [2] [µM] | viability at 24 h, 12.5 µM [3] [%] | viability at 24 h, 50 µM [6] [%] | viability at 24 h, 100 µM [7] [%] | viability at 24 h, 25 µM [9] [%] | further results
CC(=O)Nc1ccc(Cl)cc1C(=O)C(=O)NCCNc1ccnc2cc(Cl)ccc12 | 292 | 520 | 152 | – | – | – | – | –
CC(=O)Nc1ccc(Br)cc1C(=O)C(=O)NCCCNc1ccnc2cc(Cl)ccc12 | 270 | 380 | 103 | – | – | – | – | –
CC(=O)Nc1ccc(C)cc1C(=O)C(=O)NCCCNc1ccnc2cc(Cl)ccc12 | – | 220 | – | – | – | – | – | –
COc1cc(NC(C)CCCNC(=O)C(F)(F)c2ccccc2NC(C)=O)c2ncccc2c1 (stereo unspecified) | 4 | 25500 | 113 | – | – | – | – | –
CC(=O)Nc1ccccc1C(=O)C(=O)NCCCCNc1ccnc2cc(Cl)ccc12 | > 700 | 180 | 124 | 98.4 | 83.4 | 10.1 | 100 | Activity (Plasmodium berghei [4]): 2%; inhibition (J774.A1 [5]): inactive; Activity (Plasmodium berghei [8]): 0%
COc1cc(NC(C)CCCNC(=O)C(F)(F)c2cc(Br)ccc2NC(C)=O)c2ncccc2c1 (stereo unspecified) | > 520 | 3500 | > 1820 | – | – | – | – | –
CC(=O)Nc1ccccc1C(=O)C(=O)NCCCNc1ccnc2cc(Cl)ccc12 | > 400 | 200 | 91.7 | 100 | 89.1 | 67.6 | 100 | Activity (Plasmodium berghei [4]): 15%; Activity (Plasmodium berghei [10]): Active; Activity (Plasmodium berghei [8]): 0%
CC(=O)Nc1ccc(C)cc1C(=O)C(=O)NCCCCNc1ccnc2cc(Cl)ccc12 | – | 840 | – | – | – | – | – | –
COc1cc(NC(C)CCCNC(=O)C(=O)c2cc(Cl)ccc2NC(C)=O)c2ncccc2c1 (stereo unspecified) | > 20 | 7700 | 164 | 100 | 77.6 | 54.6 | 100 | –
CC(=O)Nc1ccccc1C(F)(F)C(=O)NCCCNc1ccnc2cc(Cl)ccc12 | > 250 | 400 | 99 | 100 | 91.5 | 33.3 | 100 | –
COc1cc(NC(C)CCCNC(=O)C(=O)c2cc(C)ccc2NC(C)=O)c2ncccc2c1 (stereo unspecified) | > 80 | 25300 | > 2160 | – | – | – | – | –
CC(=O)Nc1ccccc1C(=O)C(=O)NCCNc1ccnc2cc(Cl)ccc12 | > 300 | 710 | 261 | – | – | – | – | –
CCN(CC)CCCC(C)Nc1ccnc2cc(Cl)ccc12 (stereo unspecified) [CHLOROQUINE] | – | – | 457 | – | – | – | – | Activity (Plasmodium berghei [11]): 99%; Activity (Plasmodium berghei [12]): 99%; Activity (Plasmodium berghei [13]): Active
CC(=O)Nc1ccc(Cl)cc1C(=O)C(=O)NCCCCNc1ccnc2cc(Cl)ccc12 | 29 | 3180 | 91.1 | – | – | – | – | –
CC(=O)Nc1ccccc1C(F)(F)C(=O)NCCCCNc1ccnc2cc(Cl)ccc12 | > 50 | 2700 | 140 | 100 | 83.7 | 10.4 | 100 | –
COc1cc(NC(C)CCCNC(=O)C(F)(F)c2cc(C)ccc2NC(C)=O)c2ncccc2c1 (stereo unspecified) | – | 20700 | – | – | – | – | – | –
COc1cc(NC(C)CCCNC(=O)C(=O)c2ccccc2NC(C)=O)c2ncccc2c1 (stereo unspecified) | – | 26800 | – | – | – | – | – | –
CC(=O)Nc1ccc(Cl)cc1C(=O)C(=O)NCCCNc1ccnc2cc(Cl)ccc12 | 258 | 120 | 30.9 | 100 | 82.7 | 10.7 | 100 | Activity (Plasmodium berghei [4]): 0%; inhibition (J774.A1 [5]): Dose-dependent effect; Activity (Plasmodium berghei [10]): Active; inhibition (J774.A1 [14]): Dose-dependent effect; Activity (Plasmodium berghei [8]): 0%
CC(=O)Nc1ccc(C)cc1C(=O)C(=O)NCCNc1ccnc2cc(Cl)ccc12 | > 170 | 490 | > 84 | – | – | – | – | –
CC(=O)Nc1ccc(Cl)cc1C(F)(F)C(=O)NCCCNc1ccnc2cc(Cl)ccc12 | > 1300 | 500 | 654 | 100 | 87.5 | 10.4 | 95.5 | inhibition (J774.A1 [5]): Dose-dependent effect; inhibition (J774.A1 [14]): Dose-dependent effect
COc1cc(NC(C)CCCNC(=O)C(=O)c2cc(Br)ccc2NC(C)=O)c2ncccc2c1 (stereo unspecified) | > 100 | 2500 | 309 | 100 | 75.5 | 75.8 | 100 | –

Source: ChEMBL document CHEMBL4699631, “Antimalarial and anti-inflammatory activities of new chloroquine and primaquine hybrids: Targeting the blockade of malaria parasite transmission” (Bioorg Med Chem, 2020)
